Reference: ChEMBL document CHEMBL4706580, “4-Amino-1,2,4-triazole-3-thione-derived Schiff bases as metallo-β-lactamase inhibitors” (Eur J Med Chem, 2020)
pIC50, pKi: −log10 of the molar value. The source made the active and inactive calls. The rule behind the calls is not given here.

Tests used:
[1] = Inhibition of beta-lactamase IMP-1 (unknown origin) expressed in Escherichia coli BL21(DE3) using imipenem as substrate by measuring substrate hydrolysis by spectrophotometric analysis
In short: (§1)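 Purified enzyme (overproduced in E. coli BL21(DE3), pET-9a; ion-exchange and gel filtration), 1-70 nM final. Reporter substrate 150 μM imipenem, read at 300 nm, 30 °C, 50 mM HEPES pH 7.5. Single-point screen at 100 or 200 μM; Ki from v0/vi vs [I] (0.5–1,000 μM final) assuming competitive inhibition, or Dixon plot. Triplicate.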

[2] = Inhibition of beta-lactamase VIM4 (unknown origin) expressed in Escherichia coli BL21(DE3) using imipenem as substrate by measuring substrate hydrolysis at 100 uM by spectrophotometric analysis; in short: as §1
Escherichia coli [3] = test: Antibacterial activity against NDM-1 producing Escherichia coli in presence of colistin by broth microdilution method.; format: functional
[4] = Inhibition of beta-lactamase L1 (unknown origin) expressed in Escherichia coli BL21(DE3) using nitrocefin as substrate by measuring substrate hydrolysis at 200 uM preincubated for 30 mins by spectrophotometric analysis
[5] = Inhibition of beta-lactamase VIM4 (unknown origin) expressed in Escherichia coli BL21(DE3) using imipenem as substrate by measuring substrate hydrolysis at 200 uM by spectrophotometric analysis; in short: as §1
[6] = Inhibition of beta-lactamase NDM1 (unknown origin) expressed in Escherichia coli BL21(DE3) using cefotaxime/nitrocefin as substrate by measuring substrate hydrolysis by spectrophotometric analysis
In short: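 His-tagged enzyme from E. coli BL21(DE3) pET-15b, affinity-purified, 1-70 nM final. Reporter substrate 120 μM cefotaxime (260 nm) or 100 μM nitrocefin (482 nm), 30 °C, 50 mM HEPES pH 7.5. Inhibitor 0.5–1,000 μM final; competitive Ki from v0/vi vs [I] slope or Dixon plot. Triplicate.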

[7] = Inhibition of beta-lactamase L1 (unknown origin) expressed in Escherichia coli BL21(DE3) using nitrocefin as substrate by measuring substrate hydrolysis at 100 uM preincubated for 30 mins by spectrophotometric analysis
In short: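 Enzyme 0.2–0.8 nM in 25 mM HEPES pH 7.5 with 50 μM ZnCl2 final, pre-incubated 30 min at 21 °C with inhibitor (100 μM screen). Nitrocefin 100 μM final, read at 482 nm, 30 °C. Residual activity vs three uninhibited samples; Ki (1–100 μM inhibitor) from Hanes linearization, competitive model. Triplicate.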

Escherichia coli [8] = test: Synergistic antibacterial activity against NDM-1 producing Escherichia coli assessed as MIC of meropenem at 32 ug/ml by broth microdilution method; format: functional; conditions: dose 32 µg/ml
[9] = target: Hydroxyacylglutathione hydrolase (Homo sapiens); test: Inhibition of human Glyoxalase II expressed in Escherichia coli BL21 (DE3)
Escherichia coli [10] = test: Synergistic antibacterial activity against NDM-1 producing Escherichia coli assessed as MIC of ceftazidime at 32 ug/ml by broth microdilution method; format: functional; conditions: dose 32 µg/ml
[11] = Inhibition of beta-lactamase NDM-1 (unknown origin) expressed in Escherichia coli LZ2310 assessed as potentiation of ceftazidime antibacterial activity by measuring ceftazidime induced diameter of inhibition zone at 80 uM incubated for 18 hrs by disk diffusion method (reference value: 15 mm)
In short: (§2)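 Efflux-deficient E. coli LZ2310 (NorE, MdfA, AcrA knocked out) carrying pLB-II with the cloned MBL gene. Mueller-Hinton, CLSI disk diffusion; antibiotic disks (30 µg cefoxitin for VIM-2, 10 µg ampicillin for VIM-4, 30 µg ceftazidime for NDM-1/IMP-1) loaded with inhibitor in DMSO (≤15 µL). Zone diameter after 18 h, 35 ± 1 °C; DMSO and 220 µg EDTA controls. Triplicate.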

[12] = Inhibition of beta-lactamase VIM2 (unknown origin) expressed in Escherichia coli BL21(DE3) using imipenem as substrate by measuring substrate hydrolysis at 100 uM by spectrophotometric analysis; in short: as §1
Escherichia coli [13] = test: Synergistic antibacterial activity against NDM-1 producing Escherichia coli assessed as MIC of imipenem at 32 ug/ml by broth microdilution method; format: functional; conditions: dose 32 µg/ml
Escherichia coli [14] = test: Synergistic antibacterial activity against NDM-1 producing Escherichia coli assessed ass MIC of ceftazidime/avibactam at 32 ug/ml by broth microdilution method; format: functional; conditions: dose 32 µg/ml
In short: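 MIC of ceftazidime-avibactam (avibactam fixed at 4 µg/mL) by CLSI broth microdilution in Mueller-Hinton broth. Used the NDM-1-producing multidrug-resistant E. coli clinical isolate SI-001M at 5 × 10⁴ CFU/well, with and without inhibitor at a fixed 32 µg/ml. No colistin added. Triplicate determinations.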

[15] = Inhibition of beta-lactamase VIM2 (unknown origin) expressed in Escherichia coli BL21(DE3) using imipenem as substrate by measuring substrate hydrolysis at 200 uM by spectrophotometric analysis; in short: as §1
[16] = Inhibition of beta-lactamase IMP-1 (unknown origin) expressed in Escherichia coli LZ2310 assessed as potentiation of ceftazidime antibacterial activity by measuring ceftazidime induced diameter of inhibition zone at 320 uM incubated for 18 hrs by disk diffusion method (reference value: 9 mm); in short: as §2
[17] = Inhibition of beta-lactamase VIM-2 (unknown origin) expressed in Escherichia coli LZ2310 assessed as potentiation of cefoxitin antibacterial activity by measuring cefoxitin induced diameter of inhibition zone at 320 uM incubated for 18 hrs by disk diffusion method (reference value: 14 mm); in short: as §2
[18] = Inhibition of beta-lactamase NDM1 (unknown origin) expressed in Escherichia coli BL21(DE3) using cefotaxime/nitrocefin as substrate by measuring substrate hydrolysis at 100 uM by spectrophotometric analysis
[19] = Inhibition of beta-lactamase VIM-2 (unknown origin) expressed in Escherichia coli XL-1 assessed as potentiation of cefoxitin antibacterial activity by measuring cefoxitin induced diameter of inhibition zone at 320 uM incubated for 18 hrs by disk diffusion method (reference value: 8 mm)
In short: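 Wild-type efflux E. coli XL-1 Blue transformed with pLB-II-VIM-2. Mueller-Hinton disk diffusion per CLSI, 30 µg cefoxitin disks loaded with inhibitor dissolved in DMSO (≤15 µL). Growth-inhibition zone measured after 18 h at 35 ± 1 °C; DMSO negative and 220 µg EDTA positive controls. Triplicate.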

[20] = Inhibition of beta-lactamase VIM4 (unknown origin) expressed in Escherichia coli BL21(DE3) using imipenem as substrate by measuring substrate hydrolysis by spectrophotometric analysis; in short: as §1
[21] = Inhibition of beta-lactamase IMP-1 (unknown origin) expressed in Escherichia coli BL21(DE3) using imipenem as substrate by measuring substrate hydrolysis at 100 uM by spectrophotometric analysis; in short: as §1
[22] = Inhibition of beta-lactamase IMP-1 (unknown origin) expressed in Escherichia coli BL21(DE3) using imipenem as substrate by measuring substrate hydrolysis at 200 uM by spectrophotometric analysis; in short: as §1
[23] = Inhibition of beta-lactamase NDM1 (unknown origin) expressed in Escherichia coli BL21(DE3) using cefotaxime/nitrocefin as substrate by measuring substrate hydrolysis at 200 uM by spectrophotometric analysis
[24] = Inhibition of beta-lactamase VIM2 (unknown origin) expressed in Escherichia coli BL21(DE3) using imipenem as substrate by measuring substrate hydrolysis by spectrophotometric analysis; in short: as §1

| inhibition [2] | inhibition [4] | inhibition [5] | inhibition [7] | inhibition zone (IZ) [11] [mm] | inhibition [12] | inhibition [15] | inhibition zone (IZ) [16] [mm] | inhibition zone (IZ) [17] [mm] | inhibition [18] | inhibition zone (IZ) [19] [mm] | inhibition [21] | inhibition [22] | SMILES | pKi [1] | pKi [6] | pKi [20] | other results |
| --- | --- | --- | --- | --- | --- | --- | --- | --- | --- | --- | --- | --- | --- | --- | --- | --- | --- |
| inactive | inactive | inactive | inactive | 15 | inactive | inactive | – | – | – | – | – | – | S=c1[nH]nc(-c2cccc(-c3ccccc3)c2)n1/N=C/c1ccc(OCc2ccccc2)cc1 | 5.05 | 5.74 | – | MIC (Escherichia coli [3]): > 256 µg/mL; MIC (Escherichia coli [8]): 64 µg/mL; pIC50 [9]: 4.63; MIC (Escherichia coli [10]): > 256 µg/mL; MIC (Escherichia coli [13]): 8 µg/mL; MIC (Escherichia coli [14]): > 256 µg/mL |
| inactive | inactive | inactive | inactive | – | inactive | inactive | 11 | 16 | 64% | 10 | – | – | S=c1[nH]nc(-c2ccc(-c3ccccc3)cc2)n1/N=C/c1ccc(OCc2ccccc2)cc1 | 4.94 | – | – | – |
| – | – | – | 60% | 15 | inactive | inactive | – | – | – | – | inactive | inactive | O=C(O)c1ccccc1/C=N/n1c(-c2ccc(Cl)cc2)n[nH]c1=S | – | 5.12 | 5.15 | – |
| – | – | – | 40% | – | – | – | 12 | 17 | inactive | 10 | inactive | inactive | O=C(O)c1ccccc1/C=N/n1c(-c2ccccc2O)n[nH]c1=S | – | – | 5.52 | inhibition [23]: inactive; pKi [24]: 5.66 |
